# Test results published in ChEMBL document CHEMBL3124871, “Synthesis and pharmacological characterization of 1-benzyl-4-aminoindole-based thyroid hormone receptor β agonists” (Bioorg Med Chem, 2014).
# Tests used:
# [1] = molecular target: T1, Thyroid hormone receptor beta (Homo sapiens, UniProt P10828); experiment: Displacement of [125I]-Triiodothyronine from human recombinant TRbeta1 ligand binding domain after 2 to 3 hrs by beta counting
# T1 sequence (P10828 whole entry): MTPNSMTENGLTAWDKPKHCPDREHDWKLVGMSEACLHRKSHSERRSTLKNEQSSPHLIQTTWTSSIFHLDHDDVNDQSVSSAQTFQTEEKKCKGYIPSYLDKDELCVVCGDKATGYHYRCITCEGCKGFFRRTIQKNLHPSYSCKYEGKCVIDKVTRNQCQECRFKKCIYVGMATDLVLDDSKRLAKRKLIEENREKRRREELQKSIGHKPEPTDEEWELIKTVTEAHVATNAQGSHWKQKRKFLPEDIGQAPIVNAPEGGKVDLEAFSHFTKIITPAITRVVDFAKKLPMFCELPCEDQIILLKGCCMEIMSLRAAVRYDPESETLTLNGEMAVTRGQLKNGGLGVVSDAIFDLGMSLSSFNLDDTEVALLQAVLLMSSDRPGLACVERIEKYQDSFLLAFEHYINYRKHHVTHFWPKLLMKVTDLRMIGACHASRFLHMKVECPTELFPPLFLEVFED
# [2] = molecular target: T2, Thyroid hormone receptor alpha (Homo sapiens, UniProt P10827); experiment: Displacement of [125I]-Triiodothyronine from human recombinant TRalpha1 ligand binding domain after 2 to 3 hrs by beta counting
# T2 sequence (P10827 whole entry): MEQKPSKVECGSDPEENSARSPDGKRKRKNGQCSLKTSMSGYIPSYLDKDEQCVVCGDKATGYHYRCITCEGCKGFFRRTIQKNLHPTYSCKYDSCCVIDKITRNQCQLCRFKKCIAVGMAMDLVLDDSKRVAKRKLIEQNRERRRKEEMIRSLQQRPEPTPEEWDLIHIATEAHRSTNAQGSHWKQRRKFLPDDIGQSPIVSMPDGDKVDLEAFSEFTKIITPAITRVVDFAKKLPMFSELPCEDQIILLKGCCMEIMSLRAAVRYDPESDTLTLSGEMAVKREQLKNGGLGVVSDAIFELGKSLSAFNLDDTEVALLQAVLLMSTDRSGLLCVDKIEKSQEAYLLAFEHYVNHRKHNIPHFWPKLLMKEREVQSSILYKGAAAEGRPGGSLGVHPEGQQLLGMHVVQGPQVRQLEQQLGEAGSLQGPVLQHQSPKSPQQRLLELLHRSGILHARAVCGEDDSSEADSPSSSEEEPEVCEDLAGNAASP
# [3] = system: Rattus norvegicus; experiment: Toxicity in cholesterol-fed Sprague-Dawley rat assessed as TSH level at 50 ug/kg/day, po qd for 1 week measured 3 to 6 hrs post last dose (reference value: 62 +/- 7 ng/dl); type: organism-based; settings: in vivo, 0.05 mg/kg
# [4] = system: Rattus norvegicus; experiment: Toxicity in cholesterol-fed Sprague-Dawley rat assessed as total T4 level at 50 ug/kg/day, po qd for 1 week measured 3 to 6 hrs post last dose (reference value: 3.8 +/- 0.9 ug/dl); type: organism-based; settings: in vivo, 0.05 mg/kg
# [5] = system: Rattus norvegicus; experiment: Toxicity in cholesterol-fed Sprague-Dawley rat assessed as TSH level at 50 ug/kg/day, po qd for 1 week measured 3 to 6 hrs post last dose (reference value: 3.0 +/- 1.0 uIU/ml); type: organism-based; settings: in vivo, 0.05 mg/kg
# [6] = system: Rattus norvegicus; experiment: Toxicity in cholesterol-fed Sprague-Dawley rat assessed as heart weight at 50 ug/kg/day, po qd for 1 week measured 3 to 6 hrs post last dose (reference value: 1.14 +/- 0.12 g); type: organism-based; settings: in vivo, 0.05 mg/kg
# [7] = system: Rattus norvegicus; experiment: Toxicity in cholesterol-fed Sprague-Dawley rat assessed as heart rate at 50 ug/kg/day, po qd for 1 week measured 3 to 6 hrs post last dose (reference value: 383.0 +/- 26.7 bpm); type: organism-based; settings: in vivo, 0.05 mg/kg
# [8] = system: Rattus norvegicus; experiment: Reduction in plasma triglyceride level in cholesterol-fed Sprague-Dawley rat at 50 ug/kg/day, po qd for 1 week measured 3 to 6 hrs post last dose (reference value: 62 +/- 25 mg/dl); type: functional
# [9] = system: Rattus norvegicus; experiment: Reduction in plasma HDL-cholesterol in cholesterol-fed Sprague-Dawley rat at 50 ug/kg/day, po qd for 1 week measured 3 to 6 hrs post last dose (reference value: 22 +/- 6 mg/dl); type: functional
# [10] = system: Rattus norvegicus; experiment: Reduction in plasma free cholesterol in cholesterol-fed Sprague-Dawley rat at 50 ug/kg/day, po qd for 1 week measured 3 to 6 hrs post last dose (reference value: 36 +/- 9 mg/dl); type: functional
# [11] = system: Rattus norvegicus; experiment: Reduction in plasma LDL-cholesterol in cholesterol-fed Sprague-Dawley rat at 50 ug/kg/day, po qd for 1 week measured 3 to 6 hrs post last dose (reference value: 51 +/- 15 mg/dl); type: functional
# [12] = system: Rattus norvegicus; experiment: Reduction in plasma total cholesterol in cholesterol-fed Sprague-Dawley rat at 50 ug/kg/day, po qd for 1 week measured 3 to 6 hrs post last dose (reference value: 190 +/- 49 mg/dl); type: functional
# [13] = organism: Homo sapiens; experiment: Reduction in triglyceride level in coronary heart disease patient with hyperlipidemia relative to placebo-control; type: functional; design: scale not given: the % may be the effect or the level left
# [14] = organism: Homo sapiens; experiment: Reduction in cholesterol level in coronary heart disease patient with hyperlipidemia relative to placebo-control; type: functional; design: scale not given: the % may be the effect or the level left
# [15] = system: Rattus norvegicus; experiment: Toxicity in cholesterol-fed Sprague-Dawley rat assessed as total T4 level at 30 mg/kg/day, po qd for 1 week measured 3 to 6 hrs post last dose (reference value: 3.8 +/- 0.9 ug/dl); type: organism-based; design: route oral; settings: in vivo
# [16] = system: Rattus norvegicus; experiment: Toxicity in cholesterol-fed Sprague-Dawley rat assessed as TSH level at 30 mg/kg/day, po qd for 1 week measured 3 to 6 hrs post last dose (reference value: 3.0 +/- 1.0 uIU/ml); type: organism-based; design: route oral; settings: in vivo
# [17] = system: Rattus norvegicus; experiment: Toxicity in cholesterol-fed Sprague-Dawley rat assessed as heart weight at 30 mg/kg/day, po qd for 1 week measured 3 to 6 hrs post last dose (reference value: 1.14 +/- 0.12 g); type: organism-based; design: route oral; settings: in vivo
# [18] = system: Rattus norvegicus; experiment: Toxicity in cholesterol-fed Sprague-Dawley rat assessed as heart rate at 30 mg/kg/day, po qd for 1 week measured 3 to 6 hrs post last dose (reference value: 383.0 +/- 26.7 bpm); type: organism-based; design: route oral; settings: in vivo
# [19] = system: Rattus norvegicus; experiment: Toxicity in cholesterol-fed Sprague-Dawley rat assessed as total T4 level at 150 mg/kg/day, po qd for 1 week measured 3 to 6 hrs post last dose (reference value: 3.8 +/- 0.9 ug/dl); type: organism-based; design: route oral; settings: in vivo
# [20] = system: Rattus norvegicus; experiment: Toxicity in cholesterol-fed Sprague-Dawley rat assessed as TSH level at 150 mg/kg/day, po qd for 1 week measured 3 to 6 hrs post last dose (reference value: 3.0 +/- 1.0 uIU/ml); type: organism-based; design: route oral; settings: in vivo
# [21] = system: Rattus norvegicus; experiment: Toxicity in cholesterol-fed Sprague-Dawley rat assessed as heart weight at 150 mg/kg/day, po qd for 1 week measured 3 to 6 hrs post last dose (reference value: 1.14 +/- 0.12 g); type: organism-based; design: route oral; settings: in vivo
# [22] = system: Rattus norvegicus; experiment: Toxicity in cholesterol-fed Sprague-Dawley rat assessed as heart rate at 150 mg/kg/day, po qd for 1 week measured 3 to 6 hrs post last dose (reference value: 383.0 +/- 26.7 bpm); type: organism-based; design: route oral; settings: in vivo
# [23] = system: Rattus norvegicus; experiment: Reduction in plasma triglyceride level in cholesterol-fed Sprague-Dawley rat at 30 mg/kg/day, po qd for 1 week measured 3 to 6 hrs post last dose (reference value: 62 +/- 25 mg/dl); type: functional
# [24] = system: Rattus norvegicus; experiment: Reduction in plasma HDL-cholesterol in cholesterol-fed Sprague-Dawley rat at 30 mg/kg/day, po qd for 1 week measured 3 to 6 hrs post last dose (reference value: 22 +/- 6 mg/dl); type: functional
# [25] = system: Rattus norvegicus; experiment: Reduction in plasma free cholesterol in cholesterol-fed Sprague-Dawley rat at 30 mg/kg/day, po qd for 1 week measured 3 to 6 hrs post last dose (reference value: 36 +/- 9 mg/dl); type: functional
# [26] = system: Rattus norvegicus; experiment: Reduction in plasma LDL-cholesterol in cholesterol-fed Sprague-Dawley rat at 30 mg/kg/day, po qd for 1 week measured 3 to 6 hrs post last dose (reference value: 51 +/- 15 mg/dl); type: functional
# [27] = system: Rattus norvegicus; experiment: Reduction in plasma total cholesterol in cholesterol-fed Sprague-Dawley rat at 30 mg/kg/day, po qd for 1 week measured 3 to 6 hrs post last dose (reference value: 190 +/- 49 mg/dl); type: functional
# [28] = system: HepG2; experiment: Selectivity ratio of EC50 for human recombinant transfected in human HepG2 cells to EC50 for human recombinant TRbeta1 transfected in human HepG2; type: cell-based
# [29] = system: CV-1; experiment: Selectivity ratio of EC50 for human recombinant transfected in CV-1 cells to EC50 for human recombinant TRbeta1 transfected in CV-1 cells; type: cell-based
# Outline: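 CV-1 monkey kidney cells grown in DMEM with 10% FBS for 24 h at 37 °C and 5% CO2. Transfected (FuGENE) with hTRα1 or hTRβ1 plus a SEAP reporter for 24 h, then exposed to T3 or test compound for 8-10 h. SEAP was read as A405 of p-nitrophenol (pH 9.8, 30 min, RT). EC50 was set against T3 max = 100%; mean of four experiments; α/β ratio of EC50s.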
# [30] = molecular target: T1, Thyroid hormone receptor beta; experiment: Agonist activity at human recombinant TRbeta1 transfected in human HepG2 cells after 8 to 10 hrs by alkaline phosphatase reporter gene assay; type: cell-based
# [31] = molecular target: T1, Thyroid hormone receptor beta; experiment: Agonist activity at human recombinant TRbeta1 transfected in CV-1 cells after 8 to 10 hrs by alkaline phosphatase reporter gene assay; type: cell-based
# [32] = molecular target: T2, Thyroid hormone receptor alpha; experiment: Agonist activity at human recombinant TRalpha1 transfected in CV-1 cells after 8 to 10 hrs by alkaline phosphatase reporter gene assay; type: cell-based
# [33] = organism: Homo sapiens; experiment: Reduction in LDL-cholesterol in healthy human at 100 ug qd for 2 weeks; type: functional; design: scale not given: the % may be the effect or the level left
# [34] = organism: Homo sapiens; experiment: Reduction in LDL-cholesterol in healthy human at 100 ug qd for 1 week; type: functional; design: scale not given: the % may be the effect or the level left
compound,measurement,setting,value
Cc1c(C(=O)NCC(=O)O)c2ccccc2n1Cc1ccc(O)c(C(C)C)c1,IC50,[1],1100 nM
same,IC50,[2],> 10 µM
N[C@@H](Cc1cc(I)c(Oc2ccc(O)c(I)c2)c(I)c1)C(=O)O [LIOTHYRONINE],Activity,[3],31 ng/dL
same,Activity,[4],0.9 µg/dL
same,Activity,[5],0.1 uIU/ml
same,Activity,[6],1.25 g
same,Activity,[7],430 bpm
same,Activity,[8],61 mg/dL
same,Activity,[9],22 mg/dL
same,Activity,[10],22 mg/dL
same,Activity,[11],28 mg/dL
same,Activity,[12],123 mg/dL
Cc1cc2cc(NC(=O)C(=O)O)ccc2n1Cc1ccc(O)c(C(C)C)c1,IC50,[1],1500 nM
same,IC50,[2],0.23 µM
N[C@H](Cc1cc(I)c(Oc2cc(I)c(O)c(I)c2)c(I)c1)C(=O)[O-].O.[Na+] [DEXTROTHYROXINE SODIUM],Activity,[13],15%
same,Activity,[14],12%
Cc1cc2c(NC(=O)CC(=O)O)cccc2n1Cc1ccc(O)c(C(C)C)c1,Activity,[15],2.8 µg/dL
same,Activity,[16],3.1 uIU/ml
same,Activity,[17],1.13 g
same,Activity,[18],403.2 bpm
same,Activity,[19],1.7 µg/dL
same,Activity,[20],0.9 uIU/ml
same,Activity,[21],1.24 g
same,Activity,[22],415.8 bpm
same,Activity,[23],44 mg/dL
same,Activity,[24],23 mg/dL
same,Activity,[25],19 mg/dL
same,Activity,[26],25 mg/dL
same,Activity,[27],111 mg/dL
same,Ratio EC50,[28],16
same,Ratio EC50,[29],4.5
same,EC50,[30],220 nM
same,EC50,[31],1700 nM
same,IC50,[1],230 nM
same,IC50,[2],5.2 µM
Cc1c(CCC(=O)O)c2ccccc2n1Cc1ccc(O)c(C(C)C)c1,Ratio EC50,[29],1
same,EC50,[31],37 nM
same,EC50,[32],39 nM
same,IC50,[1],760 nM
same,IC50,[2],1.3 µM
Cc1c(CCCC(=O)O)c2ccccc2n1Cc1ccc(O)c(C(C)C)c1,Ratio EC50,[29],4.8
same,EC50,[31],37 nM
same,EC50,[32],180 nM
same,IC50,[1],290 nM
same,IC50,[2],3.4 µM
CC(C)c1cc(Cn2ccc3c(NC(=O)C(=O)O)cccc32)ccc1O,Ratio EC50,[28],2.2
same,Ratio EC50,[29],2.7
same,EC50,[30],550 nM
same,EC50,[31],1900 nM
Cc1cc(OCC(=O)O)cc(C)c1Cc1ccc(O)c(C(C)C)c1 [SOBETIROME],Activity,[33],41%
CC(C)c1cc(Oc2c(Br)cc(NC(=O)CC(=O)O)cc2Br)ccc1O [EPROTIROME],Activity,[34],40%
Cc1ccc(NC(=O)C(=O)O)c2ccn(Cc3ccc(O)c(C(C)C)c3)c12,Ratio EC50,[28],2.5
same,Ratio EC50,[29],1.5
same,EC50,[30],190 nM
same,EC50,[31],500 nM
same,IC50,[1],54 nM
same,IC50,[2],0.19 µM
Cc1c(CC(=O)NCC(=O)O)c2ccccc2n1Cc1ccc(O)c(C(C)C)c1,IC50,[1],430 nM
same,IC50,[2],8.2 µM
Cc1c(CC(=O)O)c2ccccc2n1Cc1ccc(O)c(C(C)C)c1,Ratio EC50,[29],3
same,EC50,[31],150 nM
same,EC50,[32],450 nM
Cc1c(CCCCC(=O)O)c2ccccc2n1Cc1ccc(O)c(C(C)C)c1,Ratio EC50,[29],1.6
same,EC50,[31],62 nM
same,EC50,[32],100 nM
same,IC50,[1],1400 nM
same,IC50,[2],> 10 µM
Cc1cc2c(NC(=O)C(=O)O)cccc2n1Cc1ccc(O)c(C(C)C)c1,Ratio EC50,[28],1.5
same,Ratio EC50,[29],2.2
same,EC50,[30],110 nM
same,EC50,[31],590 nM
